Where a SMILES comes first, the peptide text is derived from it. [ ]: non-standard residue; d: D form. ξ: configuration not given here. Bip = N[C@@H](Cc1ccc(-c2ccccc2)cc1)C(=O)O; ξDip = NC(C(=O)O)C(c1ccccc1)c1ccccc1
Columns and labels:
Ramos = assay: Cytotoxicity against human Ramos cells assessed as inhibition of cell proliferation incubated for 4 hrs by MTS assay; type: functional, cell-based
Summary of the method: (§1)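 Cells grown in RPMI-1640 with 2 mM L-glutamine and 10% FBS, plated, then held 24 h at 37 °C. Adherent lines washed once in FBS-free medium. Cells exposed 4 h at 37 °C, 5% CO2 in FBS-free medium to 10 concentrations (1/4 steps, 400 μM top). 1% Triton X-100 served as positive control. MTS/PMS added for 2 h, then OD 490 nm read. IC50 from semilog curves; three independent experiments, quadruplicate wells.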

[1] = Cytotoxicity against human MRC5 cells assessed as inhibition of cell proliferation incubated for 4 hrs by MTT assay; type: toxicity, cell-based
Summary of the method: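 MRC-5 human embryonic lung fibroblasts cultured in MEM with 2 mM L-glutamine and 10% FBS, without antibiotics, at 37 °C in humidified 5% CO2. Cultures were tested for mycoplasma. IC50 from three or more independent measurements, given as mean ± SD.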

[2] = Cytotoxicity against human IGROV(CDDP) cells assessed as inhibition of cell proliferation incubated for 4 hrs by MTS assay; type: functional, cell-based; summary of the method: as §1
HL60/ADR = assay: Cytotoxicity against human HL60/ADR cells assessed as inhibition of cell proliferation incubated for 4 hrs by MTS assay; type: functional, cell-based; summary of the method: as §1
PC-3 = assay: Cytotoxicity against human PC-3 cells assessed as inhibition of cell proliferation incubated for 4 hrs by MTS assay; type: functional, cell-based; settings: PC-3, 4 h; summary of the method: as §1
NAMALVA = assay: Cytotoxicity against human NAMALVA cells assessed as inhibition of cell proliferation incubated for 4 hrs by MTS assay; type: functional, cell-based; summary of the method: as §1
Daudi = assay: Cytotoxicity against human Daudi cells assessed as inhibition of cell proliferation incubated for 4 hrs by MTS assay; type: functional, cell-based; summary of the method: as §1
PANC-1 = assay: Cytotoxicity against human PANC-1 cells assessed as inhibition of cell proliferation incubated for 4 hrs by MTS assay; type: functional, cell-based; settings: PANC-1, 4 h; summary of the method: as §1
T47D = assay: Cytotoxicity against human T47D cells assessed as inhibition of cell proliferation incubated for 4 hrs by MTS assay; type: functional, cell-based; summary of the method: as §1
OVCAR-3 = assay: Cytotoxicity against human OVCAR-3 cells assessed as inhibition of cell proliferation incubated for 4 hrs by MTS assay; type: functional, cell-based; settings: OVCAR-3, 4 h; summary of the method: as §1
CCRF-CEM = assay: Cytotoxicity against human CCRF-CEM cells assessed as inhibition of cell proliferation incubated for 4 hrs by MTS assay; type: functional, cell-based; summary of the method: as §1
IGROV-1 = assay: Cytotoxicity against human IGROV-1 cells assessed as inhibition of cell proliferation incubated for 4 hrs by MTS assay; type: functional, cell-based; settings: IGROV-1, 4 h; summary of the method: as §1
K562 = assay: Cytotoxicity against human K562 cells assessed as inhibition of cell proliferation incubated for 4 hrs by MTS assay; type: functional, cell-based; settings: K562, 4 h; summary of the method: as §1
HCT-116 = assay: Cytotoxicity against human HCT-116 cells assessed as inhibition of cell proliferation incubated for 4 hrs by MTS assay; type: functional, cell-based; settings: HCT-116, 4 h; summary of the method: as §1
DU-145 = assay: Cytotoxicity against human DU-145 cells assessed as inhibition of cell proliferation incubated for 4 hrs by MTS assay; type: functional, cell-based; settings: DU-145, 4 h; summary of the method: as §1
HCT-15 = assay: Cytotoxicity against human HCT-15 cells assessed as inhibition of cell proliferation incubated for 4 hrs by MTS assay; type: functional, cell-based; settings: HCT-15, 4 h; summary of the method: as §1
U-937 = assay: Cytotoxicity against human U-937 cells assessed as inhibition of cell proliferation incubated for 4 hrs by MTS assay; type: functional, cell-based; settings: U-937, 4 h; summary of the method: as §1
HL-60 = assay: Cytotoxicity against human HL-60 cells assessed as inhibition of cell proliferation incubated for 4 hrs by MTS assay; type: functional, cell-based; settings: HL-60, 4 h; summary of the method: as §1
Toledo = assay: Cytotoxicity against human Toledo cells assessed as inhibition of cell proliferation incubated for 4 hrs by MTS assay; type: functional, cell-based; summary of the method: as §1
[3] = Cytotoxicity against mouse AT84 cells assessed as inhibition of cell proliferation incubated for 4 hrs by MTT assay; type: functional, cell-based; settings: AT84, 4 h
MCF7 [4] = assay: Cytotoxicity against human MCF7 cells assessed as inhibition of cell proliferation incubated for 4 hrs by MTS assay; type: functional, cell-based; settings: MCF7, 4 h; summary of the method: as §1
KARPAS-299 = assay: Cytotoxicity against human KARPAS-299 cells assessed as inhibition of cell proliferation incubated for 4 hrs by MTS assay; type: functional, cell-based; settings: KARPAS-299, 4 h; summary of the method: as §1
BXPC-3 = assay: Cytotoxicity against human BXPC-3 cells assessed as inhibition of cell proliferation incubated for 4 hrs by MTS assay; type: functional, cell-based; settings: BXPC-3, 4 h; summary of the method: as §1
HT-29 = assay: Cytotoxicity against human HT-29 cells assessed as inhibition of cell proliferation incubated for 4 hrs by MTS assay; type: functional, cell-based; settings: HT-29, 4 h; summary of the method: as §1
MCF7 [5] = assay: Cytotoxicity against human MCF7 cells transfected with MDR1 assessed as inhibition of cell proliferation incubated for 4 hrs by MTS assay; type: functional, cell-based; settings: MCF7, 4 h; summary of the method: as §1
[6] = Cytotoxicity against human U-87 MG cells assessed as inhibition of cell proliferation incubated for 4 hrs by MTS assay; type: functional, cell-based, U-87MG ATCC; summary of the method: as §1
A549 = assay: Cytotoxicity against human A549 cells assessed as inhibition of cell proliferation incubated for 4 hrs by MTS assay; type: functional, cell-based; settings: A549, 4 h; summary of the method: as §1
SK-N-AS = assay: Cytotoxicity against human SK-N-AS cells assessed as inhibition of cell proliferation incubated for 4 hrs by MTS assay; type: functional, cell-based; summary of the method: as §1
786-0 = assay: Cytotoxicity against human 786-0 cells assessed as inhibition of cell proliferation incubated for 4 hrs by MTS assay; type: functional, cell-based; settings: 786-0, 4 h; summary of the method: as §1
[7] = Cytotoxicity against human HUVEC-C cells assessed as inhibition of cell proliferation incubated for 4 hrs by MTS assay; type: toxicity, cell-based; summary of the method: as §1
CEM-VLB = assay: Cytotoxicity against human CCRF-CEM/VLB cells assessed as inhibition of cell proliferation incubated for 4 hrs by MTS assay; type: functional, cell-based; summary of the method: as §1
SK-OV-3 = assay: Cytotoxicity against human SK-OV-3 cells assessed as inhibition of cell proliferation incubated for 4 hrs by MTS assay; type: functional, cell-based; settings: SK-OV-3, 4 h; summary of the method: as §1
SU-DHL-1 = assay: Cytotoxicity against human SU-DHL-1 cells assessed as inhibition of cell proliferation incubated for 4 hrs by MTS assay; type: functional, cell-based; settings: SU-DHL-1, 4 h; summary of the method: as §1
A20 = assay: Cytotoxicity against mouse A20 lymphoma cells assessed as inhibition of cell proliferation incubated for 4 hrs by MTT assay; type: functional, cell-based; settings: A20, 4 h
Summary of the method: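 Murine A20 cells cultured in RPMI-1640 with 2 mM L-glutamine, 1.5 g/L sodium bicarbonate, 4.5 g/L glucose, 10 mM HEPES, 1.0 mM sodium pyruvate, 0.05 mM 2-mercaptoethanol and 10% FBS, without antibiotics, at 37 °C, 5% CO2. IC50 from three or more independent measurements, given as mean ± SD.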

Calu-6 = assay: Cytotoxicity against human Calu-6 cells assessed as inhibition of cell proliferation incubated for 4 hrs by MTS assay; type: functional, cell-based; settings: Calu-6, 4 h; summary of the method: as §1
Malme-3M = assay: Cytotoxicity against human Malme-3M cells assessed as inhibition of cell proliferation incubated for 4 hrs by MTS assay; type: functional, cell-based; summary of the method: as §1
COLO 205 = assay: Cytotoxicity against human COLO 205 cells assessed as inhibition of cell proliferation incubated for 4 hrs by MTS assay; type: functional, cell-based; settings: COLO 205, 4 h; summary of the method: as §1
[8] = Cytotoxicity against human MINO cells assessed as inhibition of cell proliferation incubated for 4 hrs by MTS assay; type: functional, cell-based; summary of the method: as §1
NCI-H460 = assay: Cytotoxicity against human NCI-H460 cells assessed as inhibition of cell proliferation incubated for 4 hrs by MTS assay; type: functional, cell-based; settings: NCI-H460, 4 h; summary of the method: as §1

SMILES | IC50 (Ramos) [µM] | IC50 at 4 h [1] [µM] | IC50 [2] [µM] | IC50 (HL60/ADR) [µM] | IC50 (PC-3) [µM] | IC50 (NAMALVA) [µM] | IC50 (Daudi) [µM] | IC50 (PANC-1) [µM] | IC50 (T47D) [µM] | IC50 (OVCAR-3) [µM] | IC50 (CCRF-CEM) [µM] | IC50 (IGROV-1) [µM] | IC50 (K562) [µM] | IC50 (HCT-116) [µM] | IC50 (DU-145) [µM] | IC50 (HCT-15) [µM] | IC50 (U-937) [µM] | IC50 (HL-60) [µM] | IC50 (Toledo) [µM] | IC50 [3] [µM] | also measured
NCCCC[C@H](NC(=O)C(NC(=O)[C@H](Cc1c[nH]c2ccccc12)NC(=O)[C@H](CCCCN)NC(=O)[C@H](CCCCN)NC(=O)[C@H](Cc1c[nH]c2ccccc12)NC(=O)[C@H](Cc1c[nH]c2ccccc12)NC(=O)[C@H](CCCCN)NC(=O)[C@@H](N)CCCCN)C(c1ccccc1)c1ccccc1)C(N)=O (stereo partly drawn) (H-KKWWKKW[ξDip]K-NH2) | 1.7 | 34.3 | 3.2 | 3 | 4.4 | 3.6 | 4 | 3.8 | 1.2 | 5.2 | 2.6 | 6.4 | 3 | 3.4 | 3.9 | 3.8 | 1.2 | 2.1 | 2.3 | 11 | IC50 (MCF7 [4]): 2.2 µM; IC50 (KARPAS-299): 4.8 µM; IC50 (BXPC-3): 3.7 µM; IC50 (HT-29): 3.3 µM; IC50 (MCF7 [5]): 2.5 µM; IC50 [6]: 6.6 µM; IC50 (A549): 2.8 µM; IC50 (SK-N-AS): 2.5 µM; IC50 (786-0): 5.8 µM; IC50 at 4 h [7]: 16.3 µM; IC50 (CEM-VLB): 2.4 µM; IC50 (SK-OV-3): 7.2 µM; IC50 (SU-DHL-1): 2.3 µM; IC50 (A20): 8.3 µM; IC50 (Calu-6): 2.1 µM; IC50 (Malme-3M): 3.3 µM; IC50 (COLO 205): 2.6 µM; IC50 [8]: 3.7 µM; IC50 (NCI-H460): 3.4 µM
NCCCC[C@H](NC(=O)[C@H](Cc1c[nH]c2ccccc12)NC(=O)[C@H](Cc1c[nH]c2ccccc12)NC(=O)[C@H](CCCCN)NC(=O)[C@H](CCCCN)NC(=O)[C@H](Cc1c[nH]c2ccccc12)NC(=O)[C@H](Cc1ccc(-c2ccccc2)cc1)NC(=O)[C@H](CCCCN)NC(=O)[C@@H](N)CCCCN)C(N)=O (H-KK[Bip]WKKWWK-NH2) | 3.8 | 87 | 6.6 | 4.9 | 10.1 | 6.5 | 7.9 | 9.5 | 2.4 | 14.1 | 5.3 | 14.3 | 7.4 | 8.6 | 8.2 | 10 | 2.7 | 6.1 | 5.4 | 11.3 | IC50 (MCF7 [4]): 4.6 µM; IC50 (KARPAS-299): 8.7 µM; IC50 (BXPC-3): 8.2 µM; IC50 (HT-29): 8.9 µM; IC50 (MCF7 [5]): 4.9 µM; IC50 [6]: 16.9 µM; IC50 (A549): 7.8 µM; IC50 (SK-N-AS): 6 µM; IC50 (786-0): 13.8 µM; IC50 at 4 h [7]: 33 µM; IC50 (CEM-VLB): 4 µM; IC50 (SK-OV-3): 12.6 µM; IC50 (SU-DHL-1): 5.6 µM; IC50 (A20): 8.3 µM; IC50 (Calu-6): 4.9 µM; IC50 (Malme-3M): 7.1 µM; IC50 (COLO 205): 5.7 µM; IC50 [8]: 5.9 µM; IC50 (NCI-H460): 8.7 µM

Source: ChEMBL document CHEMBL5257020, “Discovery of a 9-mer Cationic Peptide (LTX-315) as a Potential First in Class Oncolytic Peptide” (J Med Chem, 2016)
